# Only some compounds are listed: those with a hit (about 3.4% of all), similar ones and a draw of the others.
# MEKK3 PB1 HTS: modulators of MEKK3-MEK5 PB1 binding, primary screen, biochemical, wildtype MEKK3, multiplex bead flow cytometry, Alexa488-MEK5 | Mitogen-activated protein kinase kinase kinase 3 (Homo sapiens), Q99759 | binding response (% of control), % at 10 µM | AID 1529, 2009 | 290,000 tested, 1.4% active | bead-based flow cytometry, Alexa488-MEK5 binding to MEKK3; actives lie on both sides; 0 = blocked by unlabeled MEK5, 100 = vehicle;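 active = binding response more than 3 SD above or below the average of its plate-row segment, actives on both sides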;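 note: Alexa488 bead fluorescence after subtracting the streptavidin-only scavenger bead signal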
# Target sequence (Q99759 whole entry, looked up): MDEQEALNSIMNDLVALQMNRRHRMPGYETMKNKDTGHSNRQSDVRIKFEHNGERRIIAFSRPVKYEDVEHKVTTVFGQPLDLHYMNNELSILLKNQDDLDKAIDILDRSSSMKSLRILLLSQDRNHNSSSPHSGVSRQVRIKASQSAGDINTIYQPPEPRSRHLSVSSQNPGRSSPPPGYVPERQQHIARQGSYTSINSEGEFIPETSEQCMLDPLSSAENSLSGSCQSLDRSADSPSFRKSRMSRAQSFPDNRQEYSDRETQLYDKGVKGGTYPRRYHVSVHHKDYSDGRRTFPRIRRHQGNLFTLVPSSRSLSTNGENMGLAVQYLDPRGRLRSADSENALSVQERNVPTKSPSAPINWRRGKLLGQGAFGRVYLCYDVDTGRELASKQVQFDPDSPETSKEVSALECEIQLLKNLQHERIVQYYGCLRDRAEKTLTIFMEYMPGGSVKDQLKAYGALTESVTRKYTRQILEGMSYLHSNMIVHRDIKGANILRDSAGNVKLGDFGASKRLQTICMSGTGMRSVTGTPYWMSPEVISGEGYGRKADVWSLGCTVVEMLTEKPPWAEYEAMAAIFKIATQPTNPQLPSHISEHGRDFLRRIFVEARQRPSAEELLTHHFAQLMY
# MEKK2 WT-MEK5: modulators of MEK5 binding to wildtype MEKK2, primary screen, biochemical, multiplex bead flow cytometry, Alexa488-MEK5. Alexa488-MEK5 binding to MEKK2 WT; actives lie on both sides. binding response (% of control), % at 10 µM. 290,000 tested, 1.1% active. AID 1531, 2009; in the data active = binding response below about 67% or above about 130%
# IMP-1 inhibitor: IMP-1 metallo-beta-lactamase inhibitors, primary screen, biochemical, epi-absorbance readout, Pseudomonas aeruginosa enzyme; metallo-beta-lactamase IMP-1 (Pseudomonas aeruginosa); purified IMP-1, nitrocefin hydrolysis, epi-absorbance fluorescence; inhibition, % at 5.6 µM; 290,000 tested, 0.45% active;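 active = inhibition above the mean plus 3 SD of all compounds in the same screening run, cut at about 4.5% in these data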;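 note: 0% = IMP-1 with DMSO and 100% = DMSO wells lacking enzyme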
#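 System: Purified IMP-1 | Read-out basis: Percent enzyme inhibition | Controls: IMP-1 with DMSO as 0%, enzyme-free DMSO as 100% | Replicates: One well per compound | Doses: 5.6 µM nominal single concentration | Detection: Epi-absorbance fluorescence, 480 nm excitation, 530 nm emission | Incubation: 25 °C, 15 min preincubation, 25 min reaction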
# VIM-2 inh: VIM-2 metallo-beta-lactamase inhibitors, primary screen, biochemical, epi-absorbance readout, Pseudomonas aeruginosa enzyme; 290,000 tested, 0.89% active; purified VIM-2, nitrocefin hydrolysis, epi-absorbance fluorescence; inhibition, % at 5.6 µM;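 active = inhibition above the mean of all tested compounds plus 3 SD, cutoff set per screening run, cut at about 7.5% in these data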;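 note: red hydrolysis product quenches plate fluorescence so inhibitors raise well fluorescence; 0% = enzyme with DMSO and 100% = DMSO without enzyme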
# MEKK2 mut-MEK5: MEK5 binding signal on mutant MEKK2 PB1, primary screen, biochemical, multiplex bead flow cytometry, Alexa488-MEK5; percent response, % at 10 µM; 290,000 tested, 0.35% active; Alexa488-MEK5 binding to MEKK2 mutant; AID 1530, 2009; in the data active = percent response above about 24%, passing the limit was not always enough
# MEKK2wt confirm: modulators of MEK5 binding to wildtype MEKK2, confirmation, biochemical, single concentration, multiplex bead flow cytometry. shares compounds with MEKK3 PB1 HTS. Alexa488-MEK5 binding to MEKK2 WT; actives lie on both sides. binding response (% of control), % at 10 µM. 5,900 tested, 2.4% active. AID 1892, 2009; in the data active = binding response below about 16% or above about 210%; inactive = in between
# MEKK2mut-MEK5: mutant MEKK2 PB1-MEK5 binding signal retest – biochemical, single concentration, multiplex bead flow cytometry, confirmation | shares compounds with MEKK3 PB1 HTS | Alexa488-MEK5 binding to MEKK2 mutant | percent response, % at 10 µM | 5,900 tested, 2% active | AID 1893, 2009; in the data active = percent response mostly above about 71%, no sharp cut-off; inactive = mostly below about 38%;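 note: higher means compound restores mutant binding toward wildtype level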
# MEKK3-MEK5 inh: MEKK3 wild-type PB1 binding to MEK5, inhibitors, confirmation, biochemical, bead multiplex flow cytometry, single concentration, wildtype. binding response (% of control), % at 10 µM. 5,900 tested, 1.8% active. shares compounds with MEKK3 PB1 HTS. Alexa488-MEK5 binding to MEKK3; active compounds read low. AID 1894, 2009;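 active = binding response below 72% of control, or above a set upper limit, though filed actives all read lower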;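 note: 100% = DMSO only wells and 0% = binding blocked by excess unlabeled MEK5; lower values mean stronger disruption of MEK5 binding to MEKK3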
# Starred values were filed as active, the others as inactive; nt = not tested or not shown; [ ] = remark or other dose.
SMILES,MEKK3 PB1 HTS,MEKK2 WT-MEK5,IMP-1 inhibitor,VIM-2 inh,MEKK2 mut-MEK5,MEKK2wt confirm,MEKK2mut-MEK5,MEKK3-MEK5 inh
CCc1ccc(NC(=O)Cn2cccc2)cc1,98,90,-1,-1,-10,nt,nt,nt
COC(/C=C/Nc1ccc(C)cc1)=C(C#N)C#N,100,100,-1,0,2,nt,nt,nt
O=S1(=O)CC(O)C(Nc2ccc(Cl)cc2)C1 (configuration not stated),49*[inhibitor],67,-2,-1,-4,96,-9,97
Cc1nc(Nc2nc(CSc3ccc(Cl)cc3)cc(=O)[nH]2)nc2ccccc12,132*,104,-2,-1,0,104,2,105
CCOc1ccc(NC(=O)CN2CCN(CC(=O)Nc3cc(OC)cc(OC)c3)CC2)cc1,113,115,-3,-1,25*,105,-3,104
COc1cccc(/C=N/NC(=O)CSc2nnc(C)n2-c2ccccc2)c1O,nt,nt,-2,-2,nt,nt,nt,nt
COc1cc(OC)c(OC)cc1/C=N/Nc1nc2ccccc2[nH]1,105,120,-5,-3,12,nt,nt,nt
CCc1nnc(NC(=O)CSc2nnc(-c3ccncc3)n2C)s1,2.0*[inhibitor],1.0*[inhibitor],-5,-2,1,103,-1,102
CCCCC(CCC(=O)Nc1ccc(C(=O)OC)cc1)C(=O)O (configuration not stated),123*,122,-1,0,12,94,-5,93
Cc1nc([N+](=O)[O-])c(Br)n1CC(=O)c1ccccc1,101,105,1,0,5,nt,nt,nt
COc1cc(C2=NOC(C(=O)Nc3c(C)n(C)n(-c4ccccc4)c3=O)C2)cc(OC)c1OC (configuration not stated),86,86,-2,-2,-3,nt,nt,nt
Cc1cccc(NC(=O)CSc2ccc(-c3ccco3)nn2)c1,129*,102,-3,-5,0,108,6,107
O=C(NCCc1ccccc1)c1cccnc1,108,129,-1,-3,11,nt,nt,nt
O=C(CN1CCCN(S(=O)(=O)c2ccc(Br)cc2)CC1)Nc1ccc2c(c1)OCO2,1.0*[inhibitor],0.0*[inhibitor],-2,-1,-9,105,-2,97
Cc1cc(C)n2cc(CSCc3ccccc3)nc2n1,104,102,-3,2,17,nt,nt,nt
Cc1ccc(S(=O)(=O)N(CCO)Cc2cc3ccc(C)c(C)c3[nH]c2=O)cc1,97,104,-3,-3,2,nt,nt,nt
Brc1ccccc1OCCCCn1cnc2ccccc21,103,106,1,-3,2,nt,nt,nt
Nc1nn(-c2ccccc2)c(N)c1N=Nc1ccccc1,97,101,-1,1,-2,nt,nt,nt
CCC1=NC(c2ccc(OC)c(OC)c2)N(O)C1(C)C (configuration not stated),106,104,-2,1,-1,nt,nt,nt
Cc1cc(N2C(=O)c3ccccc3C2=O)n(C)n1,96,97,-2,-2,-6,nt,nt,nt
O=C(Nc1ccccc1)C1CC2CCC1C2 (configuration not stated),97,100,1,1,-1,nt,nt,nt
COCCNc1c2c(c(C#N)c3nc4ccccc4n13)CCCC2,93,84,-4,8,-15,nt,nt,nt
CCOC(=O)c1cn(CC)c2cc(N3CCSCC3)c(F)cc2c1=O,102,102,-3,-2,3,nt,nt,nt
Clc1ccc(OCCCNCc2ccccc2)c(Br)c1,105,153*,-1,0,22,134,19,103
COc1ccc(/C=C/C(=O)O)cc1S(=O)(=O)NCC1CCCO1 (configuration not stated),104,106,-2,-2,7,nt,nt,nt
SMILES,MEKK3 PB1 HTS,MEKK2 WT-MEK5,IMP-1 inhibitor,VIM-2 inh,MEKK2 mut-MEK5,MEKK2wt confirm,MEKK2mut-MEK5,MEKK3-MEK5 inh
COc1ccc(C(CCN2CCOCC2)c2c(OC)cc(OC)c3c(C)cc(=O)oc23)cc1 (configuration not stated),122,151*,nt,nt,5,111,7,99
CCN(CC)c1ccc(C=N/C(C#N)=C(\N)C#N)cc1,1.0*[inhibitor],nt,-1,-4,-10,83,-9,85
CCCOP(=O)(c1ccccc1)c1ccccc1,141*,106,2,0,0,97,-6,99
Cc1ccc(Nc2nc3c([nH]2)c(=O)[nH]c(=O)n3C)cc1,nt,nt,-3,-6,nt,nt,nt,nt
Nc1ccc(C23CC4CC(CC(O)(C4)C2)C3)cc1,98,98,-3,0,-5,nt,nt,nt
COc1ccc(S(=O)(=O)n2ccc(-c3ccc4c(c3)CCC(C)(C)O4)n2)cc1,101,105,-2,-2,3,nt,nt,nt
CCCCCc1cc(=O)oc2c(C(CCN3CCCC3)c3ccc(N(C)C)cc3)c(OC)cc(OC)c12 (configuration not stated),118,151*,nt,nt,42*,184,83*,108
COc1ccc(/C=N/Nc2cc(N3CCCC3)nc(N3CCCC3)n2)cc1,130*,142*,-3,-3,4,160,33,108
Cc1nc2c3ccccc3nc(SCC(=O)N3CC(C)CC(C)C3)n2n1 (configuration not stated),nt,nt,-4,-1,nt,nt,nt,nt
COc1ccccc1N1CCN(C(=O)C(CC(C)C)NC(=O)C2CCCCC2)CC1 (configuration not stated),97,100,-3,-3,0,nt,nt,nt
CCN(CC)c1ccc(/C=N/NC(=O)C(O)(c2ccccc2)c2ccccc2)o1,75*[inhibitor],95,0,-4,0,100,0,103
CN(/N=C/c1ccncc1)C1=NCCN1,110,111,-4,-3,11,nt,nt,nt
Cc1ccc(S(=O)(=O)Nc2cccc(N(C)S(C)(=O)=O)c2)cc1[N+](=O)[O-],93,94,0,1,-10,nt,nt,nt
CC(=O)c1c(C)[nH]c(C(=O)OCC(=O)N2CCc3ccccc32)c1C,2.0*[inhibitor],1.0*[inhibitor],-1,-3,-41,106,2,101

# Compound activity as filed in PubChem BioAssay.
